Data reported in ChEMBL document CHEMBL1681730, “17,20-lyase inhibitors. Part 4: design, synthesis and structure-activity relationships of naphthylmethylimidazole derivatives as novel 17,20-lyase inhibitors” (Bioorg Med Chem, 2011).

What was measured:
Homo sapiens = species: Homo sapiens; assay: Ratio of IC50 for human CYP3A4 to IC50 for human 17,20-lyase
Procedure, shortened: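 Two assays. Human 17,20-lyase: recombinant P450c17 (0.5 pmol) with cytochrome b5 and NADPH-P450 reductase, 10 nM [1,2-3H]-17α-hydroxypregnenolone, 5 mM NADPH, 1 mM MgCl2, pH 7.4 phosphate, 1–1000 nM compound, 15 min at 37 °C. DHEA separated by TLC, IC50 calculated. CYP3A4: recombinant enzyme, 100 μM testosterone, NADPH-regenerating system, 30 min at 37 °C, 6-hydroxytestosterone measured by HPLC.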

[1] = molecular target: T1, Steroid 17-alpha-hydroxylase/17,20 lyase (Rattus norvegicus, UniProt P11715); assay: Inhibition of 17,20 lyase activity in Sprague-Dawley rat testicular microsomes; set-up: species or system Testis
T1 sequence (P11715 whole entry): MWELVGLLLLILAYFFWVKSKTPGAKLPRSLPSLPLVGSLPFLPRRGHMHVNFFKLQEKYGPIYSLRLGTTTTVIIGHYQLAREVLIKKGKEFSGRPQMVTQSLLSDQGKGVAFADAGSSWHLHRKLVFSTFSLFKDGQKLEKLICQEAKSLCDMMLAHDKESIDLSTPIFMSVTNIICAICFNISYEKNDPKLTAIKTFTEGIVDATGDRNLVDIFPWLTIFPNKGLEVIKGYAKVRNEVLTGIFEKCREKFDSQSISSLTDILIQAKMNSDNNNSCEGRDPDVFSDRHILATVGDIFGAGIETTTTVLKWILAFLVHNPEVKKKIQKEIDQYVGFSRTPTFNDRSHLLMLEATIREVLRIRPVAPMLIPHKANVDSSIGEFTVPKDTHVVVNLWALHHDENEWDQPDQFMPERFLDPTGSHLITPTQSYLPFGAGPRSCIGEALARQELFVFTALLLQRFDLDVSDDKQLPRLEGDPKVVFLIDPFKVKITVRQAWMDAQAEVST
Procedure, shortened: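 Testicular microsomes from 13-week-old male SD rats (7 µg protein) in 75 mM phosphate buffer, pH 7.4, with 10 nM [1,2-3H]-17α-hydroxyprogesterone, 5 mM NADPH, and 1–1000 nM test compound (all final). Compounds were diluted in DMF and then in water. Incubation ran 15 min at 37 °C and was stopped with ethyl acetate. IC50 is the concentration that halves product formation.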

Cytochrome P450 3A4 = Cytochrome P450 3A4 (Homo sapiens, UniProt P08684); assay: Inhibition of human CYP3A4; format: ADME
[2] = molecular target: T2, Steroid 17-alpha-hydroxylase/17,20 lyase (Homo sapiens, UniProt P05093); assay: Inhibition of 17,20 lyase activity in human
T2 sequence (P05093 whole entry): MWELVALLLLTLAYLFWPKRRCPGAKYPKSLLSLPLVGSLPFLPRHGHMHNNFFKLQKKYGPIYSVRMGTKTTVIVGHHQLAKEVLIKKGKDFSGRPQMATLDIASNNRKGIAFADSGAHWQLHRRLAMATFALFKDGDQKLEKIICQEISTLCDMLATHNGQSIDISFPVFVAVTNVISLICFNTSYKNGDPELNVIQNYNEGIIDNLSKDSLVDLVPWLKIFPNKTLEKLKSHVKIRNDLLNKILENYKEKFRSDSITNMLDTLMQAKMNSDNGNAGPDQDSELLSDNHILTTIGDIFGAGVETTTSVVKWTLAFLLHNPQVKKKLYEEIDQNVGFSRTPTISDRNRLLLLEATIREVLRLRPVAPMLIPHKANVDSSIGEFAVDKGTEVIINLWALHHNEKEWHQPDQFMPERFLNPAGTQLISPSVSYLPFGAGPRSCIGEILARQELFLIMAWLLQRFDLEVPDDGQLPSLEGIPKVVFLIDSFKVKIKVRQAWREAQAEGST
Procedure, shortened: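 Recombinant P450c17 (0.5 pmol) with cytochrome b5 (0.5 pmol) and NADPH-P450 reductase (20.8 ng) in 75 mM phosphate pH 7.4 with 1 mM MgCl2. Substrate 10 nM [1,2-3H]-17α-hydroxypregnenolone, 5 mM NADPH, compound 1–1000 nM. Incubated 15 min at 37 °C, ethyl acetate extraction, DHEA separated from substrate by silica TLC (cyclohexane–ethyl acetate 3:2). IC50 taken as 50% reduction in product.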

Cynomolgus monkey [3] = assay: Antiandrogenic activity in cynomolgus monkey assessed as reduction serum testosterone level at 1 mg/kg, po at 8 hrs (reference value: 68.5 +/- 27.3%); format: functional, Macaca fascicularis; set-up: scale not given: the % may be the effect or the level left
Cynomolgus monkey [4] = assay: Antiandrogenic activity in cynomolgus monkey assessed as reduction serum DHEA level at 1 mg/kg, po at 4 hrs (reference value: 105.7 +/- 4.2%); format: functional, Macaca fascicularis; set-up: scale not given: the % may be the effect or the level left
Procedure, shortened: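 Adult male cynomolgus monkeys (23 ± 2 °C, 12:12 h light/dark) given a single oral 1 mg/kg dose as a suspension in 0.5% methylcellulose. Serum collected just before dosing and at 4 and 8 h, stored at −30 °C, and assayed by RIA. Values expressed as % of the 0 h level, mean ± SD, n = 3. Dunnett test against vehicle.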

Cynomolgus monkey [5] = assay: Antiandrogenic activity in cynomolgus monkey assessed as reduction serum DHEA level at 1 mg/kg, po at 8 hrs (reference value: 38.5 +/- 18.4%); format: functional, Macaca fascicularis; set-up: scale not given: the % may be the effect or the level left
Cynomolgus monkey [6] = assay: Antiandrogenic activity in cynomolgus monkey assessed as reduction serum testosterone level at 1 mg/kg, po at 4 hrs (reference value: 89.1 +/- 15.6%); format: functional, Macaca fascicularis; set-up: scale not given: the % may be the effect or the level left
Cytochrome P450c11B3 = molecular target: T3, Cytochrome P450c11B3 (Rattus norvegicus, UniProt Q64546); assay: Inhibition of 11-hydroxylase activity in Sprague-Dawley rat adrenal gland; format: tissue-based
T3 sequence (Q64546 whole entry): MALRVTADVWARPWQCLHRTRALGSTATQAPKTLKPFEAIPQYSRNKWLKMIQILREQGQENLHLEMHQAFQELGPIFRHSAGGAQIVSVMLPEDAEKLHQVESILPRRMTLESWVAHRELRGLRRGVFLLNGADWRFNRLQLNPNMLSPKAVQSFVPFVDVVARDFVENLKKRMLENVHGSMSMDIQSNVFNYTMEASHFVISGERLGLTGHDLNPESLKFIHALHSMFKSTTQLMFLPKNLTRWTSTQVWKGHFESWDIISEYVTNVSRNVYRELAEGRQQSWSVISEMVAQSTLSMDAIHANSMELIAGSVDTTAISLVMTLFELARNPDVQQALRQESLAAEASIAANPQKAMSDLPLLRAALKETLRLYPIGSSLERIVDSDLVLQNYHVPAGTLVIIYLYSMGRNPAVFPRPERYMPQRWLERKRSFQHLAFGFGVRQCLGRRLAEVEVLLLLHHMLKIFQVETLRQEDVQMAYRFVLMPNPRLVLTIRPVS
Procedure, shortened: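 Mitochondrial fraction from SD rat adrenal glands, 4 µg protein, in 200 mM mannitol, 4.5 mM HEPES, 2.3 mM K phosphate pH 7.4, 0.1 mM EDTA, 0.03% BSA, 4.5 mM NADPH, 11 mM CaCl2. Substrate 10 nM [1,2-3H]-11-deoxycortisol. Test compound 1–1000 nM, diluted in DMF. Incubated 30 min at 37 °C, stopped with ethyl acetate. Final concentrations.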

Sequence of Cytochrome P450 3A4 (P08684 whole entry): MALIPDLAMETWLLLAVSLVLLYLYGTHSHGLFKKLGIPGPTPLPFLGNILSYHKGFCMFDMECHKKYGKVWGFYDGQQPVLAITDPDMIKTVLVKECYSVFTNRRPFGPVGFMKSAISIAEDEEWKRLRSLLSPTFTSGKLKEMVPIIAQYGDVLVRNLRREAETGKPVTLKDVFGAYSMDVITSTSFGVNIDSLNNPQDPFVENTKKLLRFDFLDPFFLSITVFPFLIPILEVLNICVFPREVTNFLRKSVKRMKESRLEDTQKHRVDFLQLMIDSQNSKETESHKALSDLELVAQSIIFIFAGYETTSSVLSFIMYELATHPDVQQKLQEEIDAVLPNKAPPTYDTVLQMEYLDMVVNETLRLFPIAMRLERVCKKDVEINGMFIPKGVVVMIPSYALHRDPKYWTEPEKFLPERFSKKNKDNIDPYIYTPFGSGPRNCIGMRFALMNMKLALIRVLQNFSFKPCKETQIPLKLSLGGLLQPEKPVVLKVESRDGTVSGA

In the case of COc1ccc2cc([C@](O)(c3c[nH]cn3)C(C)C)ccc2c1, the Ratio IC50 (Homo sapiens) is reported as < 36, the IC50 [1] is reported as 21 nM and the IC50 (Cytochrome P450 3A4) is reported as < 1000 nM. The IC50 [2] was 28 nM.
CC(C)[C@](O)(c1ccc2c3c(ccc2c1)C(=O)N(C)C3)c1c[nH]cn1 was tested, and the Activity (Cynomolgus monkey [3]) was 9.8%, the Ratio IC50 (Homo sapiens) was > 1000 and the Activity (Cynomolgus monkey [4]) was 16.8%. For the same compound, the Activity (Cynomolgus monkey [5]) was 7.7% and the Activity (Cynomolgus monkey [6]) was 13.2%.
With CC(C)[C@@](O)(c1ccc2c3c(ccc2c1)C(=O)N(C)C3)c1cnc[nH]1 the IC50 (Cytochrome P450c11B3) was > 1000 nM, the IC50 [1] was 110 nM and the IC50 (Cytochrome P450 3A4) was > 10000 nM. The IC50 [2] was 270 nM.
CC(=O)c1ccc2cc(C(O)(c3c[nH]cn3)C(C)C)ccc2c1 (racemic) was tested, and the Ratio IC50 (Homo sapiens) was 50, the IC50 [1] was 14 nM and the IC50 (Cytochrome P450 3A4) was 1400 nM. It also gave an IC50 [2] of 28 nM.
CC(=O)Nc1ccc2cc(C(O)(c3c[nH]cn3)C(C)C)ccc2c1 (racemic) was tested, and the Ratio IC50 (Homo sapiens) was < 26, the IC50 [1] was 29 nM and the IC50 (Cytochrome P450 3A4) was < 1000 nM. It also gave an IC50 [2] of 39 nM.
CNC(=O)Nc1ccc2cc(C(O)(c3c[nH]cn3)C(C)C)ccc2c1 (racemic) was tested, and the Ratio IC50 (Homo sapiens) was < 28, the IC50 [1] was 11 nM and the IC50 (Cytochrome P450 3A4) was < 1000 nM. The IC50 [2] was 36 nM.
Compound COC(=O)c1ccc2cc(C(O)(c3c[nH]cn3)C(C)C)ccc2c1 (racemic) has a Ratio IC50 (Homo sapiens) of 58, an IC50 [1] of 43 nM and an IC50 (Cytochrome P450 3A4) of 1400 nM. For the same compound, the IC50 [2] was 24 nM.
In the case of CC(C)C(O)(c1ccc2cc(C(N)=O)ccc2c1)c1c[nH]cn1 (racemic), the IC50 [1] is reported as < 10 nM, the IC50 (Cytochrome P450 3A4) is reported as 3700 nM and the IC50 [2] is reported as 30 nM.
For CNC(=O)c1ccc2cc(C(O)(c3c[nH]cn3)C(C)C)ccc2c1 (racemic), the Ratio IC50 (Homo sapiens) was 225, the IC50 [1] was 6 nM and the IC50 (Cytochrome P450 3A4) was 3600 nM. For the same compound, the IC50 [2] was 16 nM.
With CCNC(=O)c1ccc2cc(C(O)(c3c[nH]cn3)C(C)C)ccc2c1 (racemic) the IC50 [1] was 11 nM, the IC50 (Cytochrome P450 3A4) was 5700 nM and the IC50 [2] was 46 nM.
CCCNC(=O)c1ccc2cc(C(O)(c3cnc[nH]3)C(C)C)ccc2c1 (racemic) was tested, and the IC50 [1] was 13 nM, the IC50 (Cytochrome P450 3A4) was 3400 nM and the IC50 [2] was 38 nM.
For CC(C)NC(=O)c1ccc2cc(C(O)(c3c[nH]cn3)C(C)C)ccc2c1 (racemic), the IC50 [1] was 12 nM, the IC50 (Cytochrome P450 3A4) was 9300 nM and the IC50 [2] was 75 nM.
For CNC(=O)c1ccc2cc(C(O)(c3cnc[nH]3)C(C)C)ccc2c1Cl (racemic), the IC50 [1] was 91 nM, the IC50 (Cytochrome P450 3A4) was > 10000 nM and the IC50 [2] was 200 nM.
CNC(=O)c1ccc2cc(C(O)(c3c[nH]cn3)C(C)C)ccc2c1C (racemic) was tested, and the IC50 [1] was 200 nM, the IC50 (Cytochrome P450 3A4) was > 10000 nM and the IC50 [2] was 160 nM.
For CNC(=O)c1cc2ccc(C(O)(c3c[nH]cn3)C(C)C)cc2cc1C (racemic), the IC50 [1] was 12 nM, the IC50 (Cytochrome P450 3A4) was 3600 nM and the IC50 [2] was 39 nM.
Work on CC(C)C(O)(c1ccc2c3c(ccc2c1)C(=O)NC3)c1c[nH]cn1 (racemic) yielded an IC50 (Cytochrome P450 3A4) of 6700 nM and an IC50 [2] of 18 nM.
CC(C)C(O)(c1ccc2c3c(ccc2c1)C(=O)N(C)C3)c1c[nH]cn1 (racemic) gave an IC50 [2] of 22 nM.
In the case of CC(C)C(O)(c1ccc2cc3c(cc2c1)CNC3=O)c1c[nH]cn1 (racemic), the IC50 [2] is reported as 36 nM.
CC(C)C(O)(c1ccc2cc3c(cc2c1)CN(C)C3=O)c1c[nH]cn1 (racemic) was tested, and the IC50 [1] was 70 nM, the IC50 (Cytochrome P450 3A4) was 5400 nM and the IC50 [2] was 19 nM.
In the case of CC(C)C(O)(c1ccc2c3c(ccc2c1)C(=O)NC3)c1c[nH]cn1 (single isomer, unassigned; (-)), the IC50 (Cytochrome P450c11B3) is reported as 13 nM, the IC50 (Cytochrome P450 3A4) is reported as > 10000 nM and the IC50 [2] is reported as 15 nM.
CC(C)C(O)(c1ccc2c3c(ccc2c1)C(=O)NC3)c1c[nH]cn1 (stereo in doubt; (+)-27a) showed an IC50 (Cytochrome P450c11B3) of 220 nM, an IC50 [1] of 180 nM and an IC50 (Cytochrome P450 3A4) of 7400 nM. For the same compound, the IC50 [2] was 60 nM.
